Laboratory results from PubChem BioAssay.
The source made the active and inactive calls.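 Rule for the calls, unless noted: active = viability at or below 30% in both replicate assays; inconclusive = viability at or below 30% in just one of the two assays; inactive = the rest.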

Key:
[1] = Her2 expression decrease, cell viability multiplex – SKBR3 breast tumor cells, AlphaScreen, ATP viability, primary screen (AID 461;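 active = Her2 level under about 52% in both replicate screens, with viability over 70% of control, limit read from the data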;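 for Her2 level: lower value means less Her2 protein in the cells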;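 for viability: percent of carrier control wells set as 100% viability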); conditions: SKBR3 Her2 protein level, 18-24 h, measured here: SKBR3 viability, ATP luminescence, at 10 µM
[2] = target: Receptor tyrosine-protein kinase erbB-2 (Homo sapiens) (UniProt P04626); assay: as above; conditions: 18-24 h, at 10 µM, stronger effect = lower value
[3] = reduced viability of SK-BR-3 breast cancer cells – cell-based, 24 h, human, pilot screen (AID 572;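 active = viability at or below 10% of carrier control in both of two separate runs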;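 note: compound exposure lasted between 18 and 24 h rather than exactly 24 h; 100% = carrier-treated control wells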); conditions: SK-BR-3 viability, CellTiter-Glo luminescence, at 10 µM, stronger effect = lower value
[4] = HUVEC growth inhibition – cell-based, human, primary screen (AID 575); conditions: HUVEC proliferation, CellTiter-Glo luminescence, 72 h; at 10 µM; stronger effect = lower value;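 note: 100% = median of untreated cell wells with 0.1% DMSO on each plate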
How it was run: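 Test system – primary HUVEC, no more than 12 passages · Dosing – one dose, 10 µM final, 0.1% DMSO · Times – 72 h treatment at 37 °C · Measured by – ATP-based CellTiter-Glo luminescent read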

[5] = H69AR cell proliferation blockers – human, duplicate replicates, primary screen (AID 580;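 active = viability at or under a set limit in both replicates, limit being median viability minus 3 SD, cut at about 48% in these data, passing the limit was not always enough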;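 note: 100% = mean luminescence of untreated wells and 0% = no signal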); conditions: H69AR lung tumor cells viability, ATP luminescence, 72 h; at 10 µM; stronger effect = lower value
[6] = MRP1 drug-resistance reversers in H69AR cells – cell-based, doxorubicin co-treatment, pilot screen (AID 601;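 active = viability loss from added drug above about 55%, and viability with drug at most 40%, in both replicates, limit read from the data, passing the limit was not always enough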); conditions: CellTiter-Glo, 72 h, at 10 µM; for differential viability (reversal): stronger effect = higher value
[7] = yeast transport mutant growth inhibition pilot in 384-well plates, post-Golgi transport modulator project (AID 636; in the data active = inhibition above about 31%); conditions: absorbance 615 nm, about 18 h, stronger effect = higher value
[8] = growth suppression of yeast trafficking mutant, preliminary HTS, modulators of trafficking downstream of Golgi apparatus project, 1536-format plate, OD 615 nm (AID 637; in the data active = inhibition above about 30%); conditions: yeast transport mutant growth, absorbance 615 nm, 18 h; stronger effect = higher value
[9] = H69AR cells + 2 uM doxorubicin, measured here: viability with 2 uM doxorubicin, stronger effect = lower value
[10] = H69AR cells, compound alone cytotoxicity

Receptor tyrosine-protein kinase erbB-2 (Homo sapiens), sequence (P04626 whole entry, looked up): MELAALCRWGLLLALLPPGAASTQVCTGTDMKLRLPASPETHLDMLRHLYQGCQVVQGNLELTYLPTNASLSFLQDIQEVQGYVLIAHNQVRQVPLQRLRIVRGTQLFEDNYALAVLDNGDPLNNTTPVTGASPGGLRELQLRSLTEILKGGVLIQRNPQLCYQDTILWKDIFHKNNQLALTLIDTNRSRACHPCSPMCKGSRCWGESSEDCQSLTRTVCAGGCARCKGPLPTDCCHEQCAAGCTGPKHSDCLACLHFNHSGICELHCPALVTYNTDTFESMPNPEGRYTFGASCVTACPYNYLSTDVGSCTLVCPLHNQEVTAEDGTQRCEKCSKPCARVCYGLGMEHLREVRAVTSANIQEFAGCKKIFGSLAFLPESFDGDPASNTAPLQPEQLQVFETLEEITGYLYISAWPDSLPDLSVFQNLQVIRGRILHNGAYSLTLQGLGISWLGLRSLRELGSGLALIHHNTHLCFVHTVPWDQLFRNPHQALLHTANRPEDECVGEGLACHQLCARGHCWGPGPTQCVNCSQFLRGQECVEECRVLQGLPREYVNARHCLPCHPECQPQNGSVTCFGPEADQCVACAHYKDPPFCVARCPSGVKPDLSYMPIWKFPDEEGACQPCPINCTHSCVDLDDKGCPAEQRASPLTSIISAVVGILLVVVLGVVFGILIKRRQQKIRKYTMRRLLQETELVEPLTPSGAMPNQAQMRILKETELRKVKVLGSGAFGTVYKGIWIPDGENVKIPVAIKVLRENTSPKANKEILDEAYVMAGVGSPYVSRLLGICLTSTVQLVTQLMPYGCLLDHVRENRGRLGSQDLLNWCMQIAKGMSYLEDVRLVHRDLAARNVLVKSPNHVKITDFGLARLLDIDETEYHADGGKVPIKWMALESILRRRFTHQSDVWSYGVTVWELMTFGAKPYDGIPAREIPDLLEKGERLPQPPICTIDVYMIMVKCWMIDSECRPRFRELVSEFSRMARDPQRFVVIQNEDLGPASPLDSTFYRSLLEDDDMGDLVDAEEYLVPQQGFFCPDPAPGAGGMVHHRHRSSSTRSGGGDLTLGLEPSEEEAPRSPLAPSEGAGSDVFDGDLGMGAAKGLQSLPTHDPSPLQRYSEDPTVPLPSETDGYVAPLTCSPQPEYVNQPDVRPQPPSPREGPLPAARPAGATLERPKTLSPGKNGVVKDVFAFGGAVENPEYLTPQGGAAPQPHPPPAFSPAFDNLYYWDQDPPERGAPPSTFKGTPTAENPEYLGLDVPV

| SMILES | viability [1] | Her2 level [2] | viability [3] | viability [4] | viability [5] | differential viability (reversal) ([6]; H69AR cells + 2 uM doxorubicin) | viability [6, 9] | viability [6, 10] | inhibition [7] | inhibition [8] |
| --- | --- | --- | --- | --- | --- | --- | --- | --- | --- | --- |
| Cc1ccc(-n2cnnn2)c2cccnc12 | 95.5% | 92% (inactive) | 95.5% (inactive) | 72.1% (inactive) | 101% (inactive) | 7.82% (inactive) | 93.5% | 101% | -5.53% (inactive) | 4.83% (inactive) |
| CCOC(=O)C1=C(CC)Nc2ccccc2N=C1NC(=O)Cn1cnc2ccccc2c1=O | 96% | 80.5% (inactive) | 96% (inactive) | 97.1% (inactive) | 103% (inactive) | 20.2% (inactive) | 82.3% | 103% | -5.07% (inactive) | 2.9% (inactive) |
| Nc1cc(-c2ccccc2)ccc1O | 100% | 70.5% (inactive) | 100% (inactive) | 86.3% (inactive) | 73% (inactive) | 12% (inactive) | 60.9% | 73% | -7.16% (inactive) | 8.33% (inactive) |
| CCCCS(=O)(=O)NC1=NCN(C2CCN(Cc3ccccc3)CC2)CN1 | 116% | 98.5% (inactive) | 116% (inactive) | 91.5% (inactive) | 111% (inactive) | 9.66% (inactive) | 101% | 111% | -2.7% (inactive) | -2.22% (inactive) |
| CS(=O)(=O)N1CCN(c2ccccc2NC(=O)c2cccs2)CC1 | 99.5% | 100% (inactive) | 99.5% (inactive) | 108% (inactive) | 91.3% (inactive) | -5% (inactive) | 96.3% | 91.3% | -1.17% (inactive) | 1% (inactive) |
| COc1ccc(OC)c(NC(=O)CCN2CCN(c3ccccc3F)CC2)c1 | 94.5% | 106% (inactive) | 94.5% (inactive) | 90.8% (inactive) | 97.8% (inactive) | 13.1% (inactive) | 84.7% | 97.8% | -4.93% (inactive) | -8.39% (inactive) |
| CC(=O)Oc1ccc(CCC(C)OC(C)=O)cc1 (stereo not given) | 101% | 92% (inactive) | 101% (inactive) | 93.2% (inactive) | 99.7% (inactive) | 2.78% (inactive) | 96.9% | 99.7% | -6.13% (inactive) | -1.13% (inactive) |
| COc1ccc2c(c1)[nH]c1c(=O)n(CCN(C)C)cnc12 | 105% | 85.5% (inactive) | 105% (inactive) | 104% (inactive) | 91.8% (inactive) | -8.28% (inactive) | 100% | 91.8% | -3.16% (inactive) | 1.48% (inactive) |
| O=C(NCc1ccccn1)C(C(=O)c1ccc(F)cc1)n1ccccc1=O (stereo not given) | 86.5% | 95.5% (inactive) | 86.5% (inactive) | 97.9% (inactive) | 96.4% (inactive) | -3.97% (inactive) | 100% | 96.4% | -4.05% (inactive) | 4.1% (inactive) |
| Cc1ccc2cc3cc(C(=O)NCCN4CCOCC4)oc3nc2c1 | 99% | 79.5% (inactive) | 99% (inactive) | 86% (inactive) | 96.6% (inactive) | 9.98% (inactive) | 86.6% | 96.6% | -5.13% (inactive) | 8.67% (inactive) |
| CCOC(=O)CSc1nc2sc(C)c(C)c2c(=O)n1C | 104% | 69% (inactive) | 104% (inactive) | 85.4% (inactive) | 94.2% (inactive) | 9.32% (inactive) | 84.8% | 94.2% | -2.34% (inactive) | -0.17% (inactive) |
| CC(C(=O)Nc1ccccc1-c1ccccc1)N1CCOCC1 (stereo not given) | 108% | 97.5% (inactive) | 108% (inactive) | 104% (inactive) | 96.1% (inactive) | -1.07% (inactive) | 97.1% | 96.1% | -10.6% (inactive) | -4.13% (inactive) |
| O=C1CC(c2cccs2)CC2=C1C(c1ccccc1)n1ncnc1N2 (stereo not given) | 105% | 104% (inactive) | 105% (inactive) | 100% (inactive) | 93.8% (inactive) | -5.41% (inactive) | 99.2% | 93.8% | -4.53% (inactive) | -2.3% (inactive) |
| Cn1c(=N)c(S(=O)(=O)c2ccc(Cl)cc2)cc2c(=O)n3ccccc3nc21 | 110% | 106% (inactive) | 110% (inactive) | 85.4% (inactive) | 83.1% (inactive) | -3.57% (inactive) | 86.7% | 83.1% | -1.95% (inactive) | -1.67% (inactive) |
| C=CCOc1nc2c(c(=O)n(C)c(=O)n2C)n1Cc1c(Cl)cccc1Cl | 97.5% | 83% (inactive) | 97.5% (inactive) | 94.9% (inactive) | 80.4% (inactive) | 62% (active) | 18.3% | 80.4% | -3.92% (inactive) | 11.9% (inactive) |
| CCOC(=O)CSc1nnc([C@H](CC(C)C)NC(=O)OC(C)(C)C)o1 | 109% | 106% (inactive) | 109% (inactive) | 94% (inactive) | 94.6% (inactive) | -0.88% (inactive) | 95.5% | 94.6% | -3.6% (inactive) | -3.71% (inactive) |
